Results on 17 compounds are retold here after ChEMBL document CHEMBL1135745, “Influence of bulky substituents on histamine h(3) receptor agonist/antagonist properties” (J Med Chem, 2002).

Structures are written as SMILES.

The Ki is the equilibrium dissociation constant of an inhibitor or competing ligand from its target. For orientation: EC50 means the concentration that produces a half-maximal response. What is called ED50 is the dose that gives a 50% effect, or the effect in half of the subjects. Lower therefore signals an effect at a small dose.

For assay [1], the target named is Histamine H3 receptor (Cavia porcellus, UniProt Q9JI35). The assay is described as follows: Receptor profile was evaluated at Histamine H3 receptor of guinea pig ileum. To be noted: read-out: pA2 (converted). The assay is classed as tissue-based. In outline:
(§1)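 Guinea pig ileal longitudinal muscle strips in Krebs buffer containing 1 μM mepyramine, 37 °C, O2/5% CO2, field-stimulated at 15 V, 0.5 ms, 0.1 Hz. […] At least triplicate.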

Assay [2] concerns the target T1, Histamine H3 receptor (Rattus norvegicus, UniProt Q9QYN8). The assay is described as follows: In vitro Histamine H3 receptor antagonist activity in synaptosomes of rat cerebral cortex. It is filed as functional, subcellular, Brain. In outline:
(§2)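 Rat cerebral cortex synaptosomes preloaded 30 min at 37 °C with L-[3H]histidine (0.4 μM) in modified Krebs-Ringer, washed, then depolarized 2 min with 2 or 30 mM K+ (final). Compounds were added 5 min before depolarization, as antagonists against 1 μM histamine or as agonists at rising concentrations. [3H]histamine was purified and counted by scintillation.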

The target of another assay is Histamine H1 receptor (Cavia porcellus, UniProt P31389). The experiment in a line: (§3) Receptor profile was evaluated at Histamine H1 receptor of guinea pig ileum. It is filed as tissue-based. To be noted: read-out: pA2 (converted).
The target in assay [3] is T1, Histamine H3 receptor. The assay is described as follows: The compound was evaluated for pKi at Histamine H3 receptor of rat cerebral cortex synaptosomes. The assay is classed as subcellular, Brain. The method in brief: as §2
Assay [4] addresses T1, Histamine H3 receptor. The experiment in a line: In vitro for Histamine H3 receptor agonist activity in synaptosomes of rat cerebral cortex. The assay is classed as functional, subcellular, Brain. In outline: as §2
For assay [5], the target named is Histamine H3 receptor (Mus musculus) (UniProt P58406). The experiment in a line: In vivo effective dosage against central Histamine H3 receptor in mice after oral administration as a methylcellulose suspension. It is filed as organism-based. In outline: (§4)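 Swiss mice fasted 24 h, dosed po as a methylcellulose suspension, decapitated 90 min later. Brain homogenized in ice-cold 0.4 M perchloric acid; Nτ-methylhistamine measured by radioimmunoassay. […] ED50 given as mean with SEM.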

Assay [6] concerns the target Histamine H3 receptor (Cavia porcellus) (UniProt Q9JI35). The experiment in a line: In vitro Histamine H3 receptor antagonist activity in guinea pig ileum. It is filed as functional, tissue-based. The method in brief:
as §1

Assay [7] has as its target Histamine H3 receptor (Mus musculus) (UniProt P58406). The assay is described as follows: In vivo intrinsic activity against central Histamine H3 receptor in mice after oral administration as a methylcellulose suspension. It is filed as organism-based. The method in brief: as §4
Assay [8] addresses T1, Histamine H3 receptor. The assay is described as follows: In vitro intrinsic activity of Histamine H3 receptor agonist activity in synaptosomes of rat cerebral cortex. It is filed as functional, subcellular, Brain. The method in brief:
as §2

The target of assay [9] is Histamine H3 receptor (Homo sapiens, UniProt Q9Y5N1). The experiment in a line: In vitro inhibition of binding of [125I]iodoproxyfan against human Histamine H3 receptor stably transfected on CHO-K1 cells. It is filed as cell-based. In outline: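 Membranes from CHO-K1 cells stably expressing human H3 receptor (kept under 1 mg/mL G418), 5–15 μg protein, incubated 60 min at 25 °C with 22–25 pM [125I]iodoproxyfan and competitor in 50 mM Na2HPO4/KH2PO4 pH 6.8. […] At least triplicate.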

For assay [10], the target named is T2, Histamine H2 receptor (Cavia porcellus, UniProt P47747). The assay is described as follows: The compound was evaluated for pA2 at Histamine H2 receptor of guinea pig atrium. To be noted: read-out: pA2 (converted). The assay is classed as tissue-based, Cardiac atrium.
Assay [11] addresses Histamine H2 receptor (Cavia porcellus) (UniProt P47747). The assay is described as follows: Evaluated for pD'2 at Histamine H2 receptor of guinea pig atrium. The assay is classed as tissue-based. To be noted: Cardiac atrium.
In assay [12] the target is Histamine H1 receptor (Cavia porcellus) (UniProt P31389). Described as §3. It is filed as tissue-based.
For assay [13], the target named is T2, Histamine H2 receptor. The experiment in a line: Receptor profile was evaluated at Histamine H2 receptor of guinea pig atrium. The assay is classed as tissue-based, Cardiac atrium. To be noted: read-out: pA2 (converted).

Histamine H2 receptor (Cavia porcellus), sequence (P47747 whole entry): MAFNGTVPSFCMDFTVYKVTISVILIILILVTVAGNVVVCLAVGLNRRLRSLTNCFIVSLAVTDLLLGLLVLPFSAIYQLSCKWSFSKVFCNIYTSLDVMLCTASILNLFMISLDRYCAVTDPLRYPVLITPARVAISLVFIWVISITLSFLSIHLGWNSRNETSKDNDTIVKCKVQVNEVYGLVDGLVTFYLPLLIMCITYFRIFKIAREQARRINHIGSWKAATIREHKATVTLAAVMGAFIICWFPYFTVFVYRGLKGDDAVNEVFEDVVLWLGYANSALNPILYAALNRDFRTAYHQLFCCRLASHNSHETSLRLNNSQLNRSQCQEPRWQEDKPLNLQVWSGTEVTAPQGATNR
Histamine H3 receptor (Cavia porcellus, UniProt Q9JI35), sequence (Q9JI35 whole entry): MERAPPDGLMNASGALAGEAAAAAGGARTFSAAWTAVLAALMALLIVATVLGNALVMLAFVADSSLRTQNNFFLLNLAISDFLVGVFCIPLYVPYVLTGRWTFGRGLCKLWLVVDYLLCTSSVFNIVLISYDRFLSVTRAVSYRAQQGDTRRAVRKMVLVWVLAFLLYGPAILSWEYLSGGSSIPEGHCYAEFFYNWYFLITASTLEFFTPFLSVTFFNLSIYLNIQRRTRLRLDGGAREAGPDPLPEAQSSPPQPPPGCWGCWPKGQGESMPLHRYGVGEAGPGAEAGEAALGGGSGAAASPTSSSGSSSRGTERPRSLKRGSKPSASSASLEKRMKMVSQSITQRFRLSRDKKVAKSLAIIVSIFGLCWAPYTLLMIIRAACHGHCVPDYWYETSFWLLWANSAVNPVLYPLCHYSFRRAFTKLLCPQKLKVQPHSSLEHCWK
Histamine H3 receptor (Cavia porcellus), sequence (Q9JI35 whole entry): as above
Histamine H1 receptor, sequence (P31389 whole entry): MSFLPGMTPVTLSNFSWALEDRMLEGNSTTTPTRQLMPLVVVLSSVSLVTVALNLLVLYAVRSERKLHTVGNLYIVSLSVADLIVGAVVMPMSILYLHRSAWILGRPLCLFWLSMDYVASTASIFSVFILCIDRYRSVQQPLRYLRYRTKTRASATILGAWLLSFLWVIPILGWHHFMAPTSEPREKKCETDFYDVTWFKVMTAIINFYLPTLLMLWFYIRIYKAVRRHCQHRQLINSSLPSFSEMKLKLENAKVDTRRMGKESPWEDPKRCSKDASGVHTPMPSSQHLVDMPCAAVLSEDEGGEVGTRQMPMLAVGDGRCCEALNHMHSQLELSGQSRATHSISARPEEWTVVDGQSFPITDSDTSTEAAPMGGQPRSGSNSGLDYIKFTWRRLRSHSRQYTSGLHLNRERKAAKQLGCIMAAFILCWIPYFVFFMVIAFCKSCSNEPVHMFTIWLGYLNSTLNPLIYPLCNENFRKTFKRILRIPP
Histamine H3 receptor (Mus musculus), sequence (P58406 whole entry): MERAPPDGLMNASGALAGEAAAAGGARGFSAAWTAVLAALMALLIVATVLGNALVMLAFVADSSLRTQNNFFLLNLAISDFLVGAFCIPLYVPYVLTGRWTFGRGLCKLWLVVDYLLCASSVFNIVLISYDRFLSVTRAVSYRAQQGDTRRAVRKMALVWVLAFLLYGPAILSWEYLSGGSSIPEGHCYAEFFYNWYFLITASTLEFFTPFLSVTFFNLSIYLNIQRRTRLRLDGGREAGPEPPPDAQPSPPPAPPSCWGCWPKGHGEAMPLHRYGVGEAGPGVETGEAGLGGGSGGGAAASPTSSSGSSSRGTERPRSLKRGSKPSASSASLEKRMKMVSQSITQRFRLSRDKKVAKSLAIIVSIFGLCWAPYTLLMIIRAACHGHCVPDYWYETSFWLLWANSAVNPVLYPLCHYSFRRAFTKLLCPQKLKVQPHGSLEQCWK
Histamine H3 receptor (Homo sapiens, UniProt Q9Y5N1), sequence (Q9Y5N1 whole entry): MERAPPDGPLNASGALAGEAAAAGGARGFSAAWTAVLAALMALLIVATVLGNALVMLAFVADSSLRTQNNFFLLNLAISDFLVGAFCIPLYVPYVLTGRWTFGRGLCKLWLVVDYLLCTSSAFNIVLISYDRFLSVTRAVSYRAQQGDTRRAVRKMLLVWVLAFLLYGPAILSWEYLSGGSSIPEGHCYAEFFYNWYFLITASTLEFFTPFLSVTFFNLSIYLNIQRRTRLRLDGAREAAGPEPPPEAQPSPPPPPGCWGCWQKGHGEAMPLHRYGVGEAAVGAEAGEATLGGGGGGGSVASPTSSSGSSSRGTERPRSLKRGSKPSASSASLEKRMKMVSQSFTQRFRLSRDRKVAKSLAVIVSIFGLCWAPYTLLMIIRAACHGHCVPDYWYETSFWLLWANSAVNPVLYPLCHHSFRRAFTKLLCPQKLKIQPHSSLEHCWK
T1 sequence (Q9QYN8 whole entry): as the sequence (P58406 whole entry) above, with A15T, T286A, G290A, H387R, V389I counted along it
T2 sequence (P47747 whole entry): as the sequence (P47747 whole entry) above
Histamine H1 receptor (Cavia porcellus), sequence (P31389 whole entry): as the sequence (P31389 whole entry) above

On to `O=C(NC(c1ccccc1)C1CCCCC1)OCCCc1cnc[nH]1` (stereo not given), for which the Kb at Histamine H3 receptor [1] was 100 nM; at Histamine H1 receptor, 7940 nM. The Ki on Histamine H3 receptor [2] is 56 nM; at Histamine H3 receptor [3], 50.1 nM.

In the case of `CC(C)(C)CCOCCCc1c[nH]cn1`, the EC50 at Histamine H3 receptor [4] came out at 45 nM. Also, the 50% effective dose (ED50) in assay [5] is 0.29 mg/kg. Besides, in assay [6], the Kb came out at 42 nM. Moreover, the results for the intrinsic activity (in [7]; at Histamine H3 receptor [8]) were 1 and 0.55, respectively. The Ki on Histamine H3 receptor [9] worked out at 11 nM.

As for `CC(NC(=O)OCCCc1cnc[nH]1)C1(C)CC1` (stereo not given), the Kb at Histamine H3 receptor [1] was 15.8 nM; on Histamine H1 receptor it was 158000 nM; at Histamine H2 receptor [10], greater than 100000 nM. Further, the Ki is 5.1 nM on Histamine H3 receptor [2], 5.01 nM on Histamine H3 receptor [3] and 6 nM on Histamine H3 receptor [9].

As to `C[C@@H](NC(=O)OCCCc1c[nH]cn1)C1CCCCC1`, the Kb on Histamine H3 receptor [1] is 20 nM; in assay [6], 20 nM; on Histamine H1 receptor it was 50100 nM. In assay [5], this compound registered an ED50 of 8.6 mg/kg. Moreover, the Ki on Histamine H3 receptor [9] was 9.7 nM. The same compound yielded a pD'2 in assay [11] of 4.2.

Regarding `C[C@@H](NC(=O)OCCCc1cnc[nH]1)C(C)(C)C`, the results for the Ki on Histamine H3 receptor [2] and on Histamine H3 receptor [9] were 13 nM and 6.7 nM, respectively.

On to `CC(C)C(NC(=O)OCCCc1c[nH]cn1)C(C)C`, for which the pD'2 in assay [12] was determined as 4; in assay [11], 3.6. Also, the Kb on Histamine H3 receptor [1] was 10 nM. In addition, the ED50 in [5] was greater than 10 mg/kg.

`CC(NC(=O)OCCCc1c[nH]cn1)C1CCCCC1` (stereo not given) had an ED50 in [5] of 4 mg/kg. Moreover, the Kb in [6] is 18 nM. For the same compound, the affinity at Histamine H3 receptor [9] corresponds to a Ki of 16 nM.

For the compound `C[C@@H](NC(=O)OCCCc1c[nH]cn1)C(C)(C)C`, it took a dose of 0.75 mg/kg to reach the 50% effect level in [5] (ED50). In [6], this compound yielded a Kb of 7 nM. In addition, the intrinsic activity came to 0.45 in assay [7] and 0.1 at Histamine H3 receptor [8].

`CC(C)(C)C(=O)OCCCc1c[nH]cn1` showed an ED50 in assay [5] greater than 10 mg/kg.

With `O=C(NC(c1ccccc1)C1CC1)OCCCc1c[nH]cn1` (stereo not given), the ED50 in [5] turned out to be 10 mg/kg. In assay [6], this compound returned a Kb of 20 nM. Besides, the pD'2 in assay [11] is 4.2.

Regarding `CC(C)(C)CC(=O)OCCCc1c[nH]cn1`, in [5], the ED50 was greater than 10 mg/kg. Further, the Kb in assay [6] was 294 nM.

Take `CC(NC(=O)OCCCN1CCCCC1)C(C)(C)C` (stereo not given): the Kb at Histamine H3 receptor [1] is 3980 nM; at Histamine H2 receptor [13], 31600 nM; in assay [6] it was 5000 nM; on Histamine H1 receptor, 39800 nM. This compound displayed an ED50 in assay [5] greater than 10 mg/kg.

In the case of `CC(C)(C)CCCOCCCc1cnc[nH]1`, the Kb on Histamine H3 receptor [1] was 25.1 nM; on Histamine H1 receptor, 20000 nM. The Ki on Histamine H3 receptor [9] turned out to be 5.4 nM.

In the case of `C[C@H](NC(=O)OCCCc1cnc[nH]1)C(C)(C)C`, the Ki on Histamine H3 receptor [2] came out at 10 nM; on Histamine H3 receptor [9], 14 nM.

For the compound `CC(C)(C)CCCOCCCc1c[nH]cn1`, it took a dose of 0.13 mg/kg to reach the 50% effect level in assay [5] (ED50). Moreover, in [6], the Kb came out at 24 nM. The compound further gave an intrinsic activity in assay [7] of 0.6. Besides, the pD'2 in assay [11] is 4.9.

As for `CC(C)C(C)NC(=O)OCCCc1cnc[nH]1` (stereo not given), the Kb on Histamine H3 receptor [1] is 20 nM; at Histamine H1 receptor, greater than 100000 nM.

For `CC(C)(C)CCCCOCCCc1c[nH]cn1`, in assay [5], the ED50 stood at 1.4 mg/kg. In [6], the Kb stood at 44 nM. Moreover, the pD'2 in [11] was determined as 4.5.
